Experimental data as given in ChEMBL document CHEMBL3351898, “4-Aminoquinoline-pyrimidine hybrids: synthesis, antimalarial activity, heme binding and docking studies” (Eur J Med Chem, 2015).
The source made the active and inactive calls. No cut-off for these calls is given here.

What was measured:
[1] = system: Vero; experiment: Cytotoxicity against African green monkey Vero cells after 72 hrs by neutral red assay; assay type: cell-based, Chlorocebus sabaeus; conditions: in the assay text read “after 48 hrs” for “after 72 hrs”
Summary of the method: (§1)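 Vero cells (monkey kidney […]) were seeded at 25,000 cells/well and incubated 24 h, then exposed to a range of compound concentrations for 48 h. Viable cells were counted by Neutral Red assay, and IC50 was obtained from dose-response curves.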

[2] = system: Plasmodium falciparum; experiment: Antimalarial activity against chloroquine-sensitive Plasmodium falciparum D6 assessed as inhibition of parasite growth after 72 hrs by parasite LDH release assay; assay type: functional, organism-based; conditions: D6, 72 h
Summary of the method: (§2)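 Asexual P. falciparum cultures at 2% parasitemia and 2% hematocrit in RPMI 1640 with 10% human serum and amikacin were added to serially diluted compound. Plates were incubated 72 h at 37 °C under 90% N2/5% O2/5% CO2. Growth was read by pLDH: Malstat reagent 30 min at room temperature, then NBT/PES 1 h in the dark. IC50 taken from dose-response curves; chloroquine and pyrimethamine controls.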

[3] = Resistance index, ratio of IC50 for chloroquine-resistant Plasmodium falciparum W2 to IC50 for chloroquine-sensitive Plasmodium falciparum D6; assay type: functional
[4] = system: Plasmodium falciparum; experiment: Antimalarial activity against chloroquine-resistant Plasmodium falciparum W2 assessed as inhibition of parasite growth after 72 hrs by parasite LDH release assay; assay type: functional, organism-based; conditions: W2, 72 h; summary of the method: as §2
[5] = Selectivity index, ratio of IC50 for African green monkey Vero cells to IC50 for chloroquine-resistant Plasmodium falciparum W2; assay type: toxicity, cell-based; conditions: read-out: Ratio IC50
Summary of the method: (§3)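 Vero cells seeded at 25,000 cells/well and grown 24 h, then exposed to a range of compound concentrations for 48 h. Viability measured by Neutral Red uptake; IC50 from dose-response curves. SI calculated as Vero IC50 divided by antiplasmodial IC50 for the named strain.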

[6] = Selectivity index, ratio of IC50 for African green monkey Vero cells to IC50 for chloroquine-sensitive Plasmodium falciparum D6; assay type: toxicity, cell-based; conditions: read-out: Ratio IC50; summary of the method: as §3
[7] = system: Plasmodium falciparum; experiment: Antimalarial activity against chloroquine-resistant Plasmodium falciparum W2 assessed as inhibition of parasite growth up to 19 uM after 72 hrs by parasite LDH release assay; assay type: functional, organism-based; summary of the method: as §2
[8] = system: Vero; experiment: Cytotoxicity against African green monkey Vero cells up to 20 uM after 72 hrs by neutral red assay; assay type: cell-based; conditions: chlorocebus sabaeus, 48 h, in the assay text read “48 hrs” for “72 hrs”; summary of the method: as §1
[9] = system: mu-oxodimeric heme; experiment: Binding affinity to mu-oxo-heme (unknown origin) assessed as binding constant at pH 5.8
Summary of the method: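 μ-Oxo-dimeric heme in 20 mM phosphate buffer pH 5.8 was titrated with compound, following the decrease in absorbance at 362 nm. The log K was derived from the titration, and stoichiometry came from a Job's plot.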

[10] = system: Heme; experiment: Binding affinity to monomeric heme (unknown origin) assessed as binding constant at pH 5.6
Summary of the method: (§4)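 Hematin in 40% DMSO (monomeric heme, Soret band 402 nm) was titrated with compound in 0.02 M HEPES pH 7.4 or 0.02 M MES pH 5.6. Association constants (log K) were calculated from the titration data, and stoichiometry was taken from a Job's plot of absorbance at 402 nm against compound mole fraction.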

[11] = system: Heme; experiment: Binding affinity to heme (unknown origin) assessed as reduction in Fe(3+) intensity at pH 5.6
[12] = system: Heme; experiment: Binding affinity to monomeric heme (unknown origin) assessed as binding constant at pH 7.4; summary of the method: as §4
[13] = system: Heme; experiment: Binding affinity to heme (unknown origin) assessed as reduction in Fe(3+) intensity
[14] = system: Heme; experiment: Binding affinity to heme (unknown origin) assessed as reduction in Fe(3+) intensity at pH 7.4
[15] = system: Plasmodium berghei; experiment: Antimalarial activity against Plasmodium berghei infected in mouse assessed as reduction in parasitemia at 100 mg/kg/day, po dosed on days 0, 1 and 2 post infection measured on day 5; assay type: functional; conditions: 120 h
Summary of the method: (§5)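 P. berghei-infected mice were given the compound orally at 11.1, 33.3 or 100 mg/kg × 3 days. Vehicle and chloroquine groups were included. Parasitemia was read on days 5 and 7, and % suppression was calculated with mean parasitemia in the vehicle control taken as 100%. Mean survival time was also recorded.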

[16] = system: Plasmodium berghei; experiment: Antimalarial activity against Plasmodium berghei infected in mouse assessed as mean survival time at 100 mg/kg/day, po dosed on days 0, 1 and 2 post infection; assay type: functional
Summary of the method: (§6)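 P. berghei-infected mice dosed orally with test agent at 11.1, 33.3 or 100 mg/kg, once daily for 3 days; vehicle and chloroquine controls. Mean survival time recorded; parasitemia on days 5 and 7 expressed as % suppression, taking mean vehicle-control parasitemia as 100%.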

[17] = system: Plasmodium berghei; experiment: Antimalarial activity against Plasmodium berghei infected in mouse assessed as reduction in parasitemia at 100 mg/kg/day, po dosed on days 0, 1 and 2 post infection measured on day 7; assay type: functional; conditions: 168 h; summary of the method: as §5
[18] = system: Plasmodium berghei; experiment: Antimalarial activity against Plasmodium berghei infected in mouse assessed as reduction in parasitemia at 11.1 mg/kg/day, po dosed on days 0, 1 and 2 post infection measured on day 5; assay type: functional; conditions: 120 h; summary of the method: as §5
[19] = system: Plasmodium berghei; experiment: Antimalarial activity against Plasmodium berghei infected in mouse assessed as reduction in parasitemia at 33.3 mg/kg/day, po dosed on days 0, 1 and 2 post infection measured on day 5; assay type: functional; conditions: 120 h; summary of the method: as §5
[20] = system: Plasmodium berghei; experiment: Antimalarial activity against Plasmodium berghei infected in mouse assessed as mean survival time at 11.1 mg/kg/day, po dosed on days 0, 1 and 2 post infection; assay type: functional; summary of the method: as §6
[21] = system: Plasmodium berghei; experiment: Antimalarial activity against Plasmodium berghei infected in mouse assessed as reduction in parasitemia at 33.3 mg/kg/day, po dosed on days 0, 1 and 2 post infection measured on day 7; assay type: functional; conditions: 168 h; summary of the method: as §5
[22] = system: Plasmodium berghei; experiment: Antimalarial activity against Plasmodium berghei infected in mouse assessed as mean survival time at 33.3 mg/kg/day, po dosed on days 0, 1 and 2 post infection; assay type: functional; summary of the method: as §6
[23] = Chlorocebus sabaeus, Vero, 48 h, read-out: IC50

| Structure (SMILES) | IC50 [1, 23] [nM] | IC50 [2] [nM] | Ratio IC50 [3] | IC50 [4] [nM] | selectivity ratio [5] | selectivity ratio [6] | IC50 ([1]; vero) | Activity [8] | also measured |
| --- | --- | --- | --- | --- | --- | --- | --- | --- | --- |
| Cc1ccc(Nc2ccnc(NCCNc3ccnc4cc(Cl)ccc34)n2)cc1 | 13600 | 101 | 1.41 | 143 | 95.1 | 135 |  |  |  |
| CCc1nc(N)nc(N)c1-c1ccc(Cl)cc1 |  |  |  |  |  |  |  |  | growth inhibition (GI) [7]: inactive |
| COc1cc(Nc2ccnc(NCCCCNc3ccnc4cc(Cl)ccc34)n2)cc(OC)c1 | 12500 | 44 | 2.72 | 120 | 104 | 285 |  |  |  |
| Clc1ccc2c(NCCCCNc3nccc(Nc4ccccc4)n3)ccnc2c1 | 14300 | 44 | 9.15 | 403 | 35.5 | 326 |  |  |  |
| Clc1ccc(Nc2ccnc(NCCCCNc3ccnc4cc(Cl)ccc34)n2)cc1 | 11000 | 44 | 1.18 | 52 | 212 | 251 |  |  |  |
| Fc1ccc(Nc2ccnc(NCCNc3ccnc4cc(Cl)ccc34)n2)cc1 |  | 6020 | 1.65 | 9990 | > 2 | > 3.32 | Not Active | Non-toxic |  |
| Clc1ccc2c(NCCCNc3nccc(Nc4ccc(Br)cc4)n3)ccnc2c1 | 11200 | 49 | 0.95 | 47 | 237 | 228 |  |  |  |
| COc1ccc(Nc2ccnc(NCCCCNc3ccnc4cc(Cl)ccc34)n2)cc1 | 11100 | 50 | 1.34 | 67 | 166 | 223 |  |  |  |
| Clc1ccc(Nc2ccnc(NCCNc3ccnc4cc(Cl)ccc34)n2)cc1 | 15800 | 47 | 0.978 | 46 | 342 | 335 |  |  | log K [9]: 5.12; log K [10]: 5.51; Activity [11]: Active; log K [12]: 5.04; Activity [13]: Active; Activity [14]: Active |
| Cc1ccc(Nc2ccnc(NCCCNc3ccnc4cc(Cl)ccc34)n2)cc1 | 18500 | 153 | 2.26 | 346 | 53.4 | 121 |  |  |  |
| Clc1ccc2c(NCCNc3nccc(Nc4ccc(Br)cc4)n3)ccnc2c1 |  | 37 | 3.67 | 136 | > 147 | > 541 | Not Active | Non-toxic |  |
| Fc1ccc(Nc2ccnc(NCCCCNc3ccnc4cc(Cl)ccc34)n2)cc1 |  | 3200 | 1.82 | 5830 | > 3.43 | > 6.25 | Not Active | Non-toxic |  |
| Cc1ccc(Nc2ccnc(NCCCCNc3ccnc4cc(Cl)ccc34)n2)cc1 | 19300 | 138 | 3.75 | 518 | 37.2 | 140 |  |  |  |
| Fc1ccc(Nc2ccnc(NCCCNc3ccnc4cc(Cl)ccc34)n2)cc1 | 13700 | 28 | 3.35 | 94 | 146 | 490 |  |  |  |
| COc1ccc(Nc2ccnc(NCCCNc3ccnc4cc(Cl)ccc34)n2)cc1 | 13300 | 40 | 2.02 | 81 | 165 | 333 |  |  |  |
| COc1ccc(Nc2ccnc(NCCNc3ccnc4cc(Cl)ccc34)n2)cc1 |  | 40 | 6.03 | 241 | > 83 | > 500 | Not Active | Non-toxic |  |
| CCN(CC)CCCC(C)Nc1ccnc2cc(Cl)ccc12 (configuration not stated) [CHLOROQUINE] |  |  |  |  |  |  | Not Active | Non-toxic | inhibition in vivo at 100 mg/kg/day [15]: 100%; MST [16]: 26.2 days; inhibition in vivo at 100 mg/kg/day [17]: 100% |
| Clc1ccc2c(NCCCNc3nccc(Nc4ccccc4)n3)ccnc2c1 | 12800 | 19 | 7.57 | 144 | 89.2 | 676 |  |  |  |
| Clc1ccc(Nc2ccnc(NCCCNc3ccnc4cc(Cl)ccc34)n2)cc1 | 13400 | 47 | 9.46 | 445 | 30.2 | 286 |  |  |  |
| Clc1ccc2c(NCCNc3nccc(Nc4ccccc4)n3)ccnc2c1 |  | 1510 | 1.05 | 1530 | > 13.1 | > 13.2 | Not Active | Non-toxic |  |
| COc1cc(Nc2ccnc(NCCCNc3ccnc4cc(Cl)ccc34)n2)cc(OC)c1 | 12900 | 38 | 2.81 | 107 | 121 | 340 |  |  |  |
| COc1cc(Nc2ccnc(NCCNc3ccnc4cc(Cl)ccc34)n2)cc(OC)c1 |  | 33 | 1.75 | 58 | > 345 | > 606 | Not Active | Non-toxic | inhibition in vivo at 11.1 mg/kg/day [18]: 1.77%; inhibition in vivo at 100 mg/kg/day [15]: 42.1%; inhibition in vivo at 33.3 mg/kg/day [19]: 15.1%; MST [20]: 5 days; MST [16]: 9 days; inhibition in vivo at 33.3 mg/kg/day [21]: 6.2%; inhibition in vivo at 100 mg/kg/day [17]: 10.4%; MST [22]: 8.6 days |
| Clc1ccc2c(NCCCCNc3nccc(Nc4ccc(Br)cc4)n3)ccnc2c1 | 10000 | 47 | 1.34 | 63 | 159 | 214 |  |  |  |
